ChEMBL document CHEMBL1139421, “Synthesis and elastase-inhibiting activity of 2-pyridinyl-isothiazol-3(2H)-one 1,1-dioxides” (Bioorg Med Chem, 2008)

Tests used:
Neutrophil elastase = molecular target: T1, Neutrophil elastase (Homo sapiens, UniProt P08246); experiment: Inhibition of human leukocyte elastase
T1 sequence (P08246 whole entry): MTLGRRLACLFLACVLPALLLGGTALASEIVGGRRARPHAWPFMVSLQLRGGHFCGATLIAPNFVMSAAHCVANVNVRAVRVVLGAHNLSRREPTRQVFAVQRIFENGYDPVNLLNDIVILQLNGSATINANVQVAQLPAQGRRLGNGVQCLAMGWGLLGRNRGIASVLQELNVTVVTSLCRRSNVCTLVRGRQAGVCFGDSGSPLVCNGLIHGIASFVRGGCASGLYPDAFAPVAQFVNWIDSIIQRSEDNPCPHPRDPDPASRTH
In short: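 Human leukocyte elastase at 50 ng/ml final, 25 °C, in 50 mM sodium phosphate, 500 mM NaCl, pH 7.8. MeOSuc-Ala-Ala-Pro-Val-pNA at 100 µM final (1.9 Km), with 3.5% DMSO; started with enzyme. Read at 405 nm over 10 min. IC50 from linear steady-state rates: duplicate determinations at 25 and 50 µM, or five concentrations fitted nonlinearly.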

Cathepsin G = molecular target: T2, Cathepsin G (Homo sapiens, UniProt P08311); experiment: Inhibition of human cathepsin G
T2 sequence (P08311 whole entry): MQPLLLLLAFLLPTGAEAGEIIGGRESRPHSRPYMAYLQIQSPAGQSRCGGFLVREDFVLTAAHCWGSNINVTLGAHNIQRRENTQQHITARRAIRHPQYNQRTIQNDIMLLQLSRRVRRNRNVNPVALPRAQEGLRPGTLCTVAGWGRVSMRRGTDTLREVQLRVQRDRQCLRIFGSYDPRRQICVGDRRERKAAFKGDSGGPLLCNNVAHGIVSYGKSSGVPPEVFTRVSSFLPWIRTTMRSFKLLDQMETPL
In short: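 Human cathepsin G at 2.5 mU/ml final, 25 °C, in 20 mM Tris-HCl, 150 mM NaCl, pH 8.4. Suc-Ala-Ala-Pro-Phe-pNA at 500 µM final, with 1.5% DMSO; started with enzyme. Read at 405 nm over 10 min. IC50 from linear steady-state rate, duplicate determinations at 12.5 µM inhibitor, IC50 = [I]/(v0/v − 1).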

[1] = Inhibition of bovine trypsin; set-up: species or system Bos taurus
In short: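 Bovine pancreatic trypsin at 12.5 ng/ml final, 25 °C, in 20 mM Tris-HCl, 150 mM NaCl, pH 8.4. Substrate Suc-Ala-Ala-Pro-Arg-pNA at 200 µM final, with 6% DMSO. Started with enzyme; release of pNA read at 405 nm over 10 min. IC50 taken from linear steady-state turnover, duplicate determinations at inhibitor 25 and 50 µM.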

Procathepsin L = Procathepsin L (Homo sapiens, UniProt P07711); experiment: Inhibition of human cathepsin L
Procathepsin L, sequence (P07711 whole entry): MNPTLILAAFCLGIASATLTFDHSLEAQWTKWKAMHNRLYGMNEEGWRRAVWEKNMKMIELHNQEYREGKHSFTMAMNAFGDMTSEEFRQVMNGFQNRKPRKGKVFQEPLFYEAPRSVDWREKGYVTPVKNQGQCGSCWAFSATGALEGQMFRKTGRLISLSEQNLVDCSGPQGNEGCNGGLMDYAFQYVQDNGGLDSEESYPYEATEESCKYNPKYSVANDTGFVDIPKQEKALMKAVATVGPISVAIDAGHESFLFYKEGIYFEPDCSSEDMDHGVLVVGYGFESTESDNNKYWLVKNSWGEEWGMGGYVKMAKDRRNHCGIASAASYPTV
In short: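 Human cathepsin L at 4 ng/ml final, 37 °C, in 100 mM sodium phosphate pH 6.0, 100 mM NaCl, 5 mM EDTA, 0.01% Brij 35. Enzyme was activated 30 min at 37 °C with 5 mM DTT. Z-Phe-Arg-pNA at 100 µM final, with 3% DMSO; read at 405 nm over 10 min, with linear regression of progress curves.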

[2] = molecular target: Angiotensin-converting enzyme (Homo sapiens, UniProt P12821); experiment: Inhibition of human ACE
Angiotensin-converting enzyme, sequence (P12821 whole entry): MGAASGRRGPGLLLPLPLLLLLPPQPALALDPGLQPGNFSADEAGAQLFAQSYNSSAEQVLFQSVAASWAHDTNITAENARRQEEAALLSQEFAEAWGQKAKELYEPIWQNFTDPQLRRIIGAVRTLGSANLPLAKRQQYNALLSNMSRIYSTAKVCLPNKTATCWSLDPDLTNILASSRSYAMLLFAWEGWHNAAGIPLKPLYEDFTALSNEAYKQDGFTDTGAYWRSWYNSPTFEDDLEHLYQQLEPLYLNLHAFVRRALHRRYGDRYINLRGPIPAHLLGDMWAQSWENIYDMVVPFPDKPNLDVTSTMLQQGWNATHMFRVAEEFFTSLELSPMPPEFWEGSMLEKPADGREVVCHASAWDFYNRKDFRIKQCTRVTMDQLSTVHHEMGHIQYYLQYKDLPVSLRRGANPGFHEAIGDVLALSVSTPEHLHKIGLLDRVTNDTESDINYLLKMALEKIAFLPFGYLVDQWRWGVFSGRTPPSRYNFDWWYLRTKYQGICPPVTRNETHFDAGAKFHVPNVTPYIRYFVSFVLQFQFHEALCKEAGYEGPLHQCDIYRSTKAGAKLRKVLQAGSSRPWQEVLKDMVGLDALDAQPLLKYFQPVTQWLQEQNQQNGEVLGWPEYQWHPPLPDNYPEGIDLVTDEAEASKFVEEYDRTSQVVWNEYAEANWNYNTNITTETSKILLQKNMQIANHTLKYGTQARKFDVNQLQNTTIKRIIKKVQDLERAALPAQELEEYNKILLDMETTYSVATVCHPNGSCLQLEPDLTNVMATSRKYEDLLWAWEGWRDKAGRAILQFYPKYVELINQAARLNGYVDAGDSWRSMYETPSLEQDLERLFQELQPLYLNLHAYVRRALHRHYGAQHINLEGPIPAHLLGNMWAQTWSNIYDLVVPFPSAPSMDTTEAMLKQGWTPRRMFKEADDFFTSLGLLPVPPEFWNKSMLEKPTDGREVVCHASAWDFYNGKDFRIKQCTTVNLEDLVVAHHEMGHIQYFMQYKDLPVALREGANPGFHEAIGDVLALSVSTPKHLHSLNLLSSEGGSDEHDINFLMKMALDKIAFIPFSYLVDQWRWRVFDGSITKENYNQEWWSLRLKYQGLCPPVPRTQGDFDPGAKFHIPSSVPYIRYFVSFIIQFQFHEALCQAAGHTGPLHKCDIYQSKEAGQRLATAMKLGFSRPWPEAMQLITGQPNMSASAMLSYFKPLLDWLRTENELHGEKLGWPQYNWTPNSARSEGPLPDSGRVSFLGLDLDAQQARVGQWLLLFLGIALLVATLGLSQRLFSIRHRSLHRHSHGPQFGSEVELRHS
In short: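 Human ACE at 86.8 ng/ml final, 37 °C, in 50 mM Tris-HCl, 300 mM NaCl, pH 7.5. Enzyme was preincubated 10 min at 37 °C after dilution. FA-Phe-Gly-Gly at 3 mM final, with 3% DMSO. Absorbance decrease read at 352 nm over 20 min. IC50 from linear steady-state turnover.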

Acetylcholinesterase = Acetylcholinesterase (Homo sapiens, UniProt P22303); experiment: Inhibition of acetylcholinesterase
Acetylcholinesterase, sequence (P22303 whole entry): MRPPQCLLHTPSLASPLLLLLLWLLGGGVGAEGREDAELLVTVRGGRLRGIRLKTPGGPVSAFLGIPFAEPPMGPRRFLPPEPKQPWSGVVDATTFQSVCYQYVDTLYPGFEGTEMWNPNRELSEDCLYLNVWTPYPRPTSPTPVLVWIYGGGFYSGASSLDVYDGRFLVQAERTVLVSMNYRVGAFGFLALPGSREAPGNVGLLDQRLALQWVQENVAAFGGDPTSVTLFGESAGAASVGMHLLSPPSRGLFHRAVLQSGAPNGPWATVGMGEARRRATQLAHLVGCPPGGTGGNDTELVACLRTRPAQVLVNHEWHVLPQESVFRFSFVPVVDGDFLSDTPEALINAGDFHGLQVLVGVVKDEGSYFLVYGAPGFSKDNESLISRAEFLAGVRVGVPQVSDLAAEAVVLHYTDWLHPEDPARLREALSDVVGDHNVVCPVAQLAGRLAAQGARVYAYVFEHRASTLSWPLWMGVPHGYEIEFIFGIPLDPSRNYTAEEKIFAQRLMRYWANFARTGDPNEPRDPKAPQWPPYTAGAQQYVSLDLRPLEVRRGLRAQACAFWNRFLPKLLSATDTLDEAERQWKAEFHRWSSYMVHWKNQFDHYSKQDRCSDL
In short: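 Acetylcholinesterase in 100 mM sodium phosphate, 100 mM NaCl, pH 7.3. Enzyme, DTNB and test compound (acetonitrile stocks, added acetonitrile) preincubated 15 min at 25 °C. Reaction started with acetylthiocholine; DTNB final 350 µM. Read at 412 nm, 25 °C. Progress curves followed 5 min and fitted by linear regression; IC50 derived from rates with and without inhibitor.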

[3] = molecular target: Bile salt-activated lipase (Bos taurus) (UniProt P30122); experiment: Inhibition of cholesterol esterase
Bile salt-activated lipase (Bos taurus), sequence (P30122 whole entry, looked up): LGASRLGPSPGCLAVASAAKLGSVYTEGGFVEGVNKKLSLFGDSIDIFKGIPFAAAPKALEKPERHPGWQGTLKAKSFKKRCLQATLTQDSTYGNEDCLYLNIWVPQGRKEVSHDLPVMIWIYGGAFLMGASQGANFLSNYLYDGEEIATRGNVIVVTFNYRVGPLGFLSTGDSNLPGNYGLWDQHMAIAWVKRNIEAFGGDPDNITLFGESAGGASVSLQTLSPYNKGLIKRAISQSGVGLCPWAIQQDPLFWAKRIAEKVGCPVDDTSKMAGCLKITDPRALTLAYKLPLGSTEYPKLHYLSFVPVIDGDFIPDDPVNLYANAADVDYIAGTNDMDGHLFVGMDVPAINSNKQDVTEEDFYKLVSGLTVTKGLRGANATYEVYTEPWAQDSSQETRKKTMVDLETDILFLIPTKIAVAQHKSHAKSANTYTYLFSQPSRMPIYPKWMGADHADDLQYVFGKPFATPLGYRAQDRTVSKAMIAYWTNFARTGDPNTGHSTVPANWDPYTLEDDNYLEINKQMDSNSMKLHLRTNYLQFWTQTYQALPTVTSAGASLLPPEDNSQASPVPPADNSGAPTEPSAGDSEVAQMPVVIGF

SMILES: O=C1C2=C(CCCC2)S(=O)(=O)N1c1cccc(Br)n1
- IC50 (Neutrophil elastase): > 100 µM
- IC50 (Cathepsin G): > 100 µM
- IC50 [1]: > 100 µM
- IC50 (Procathepsin L): > 100 µM
- IC50 [2]: > 100 µM
- IC50 (Acetylcholinesterase): > 100 µM
- IC50 [3]: > 100 µM

SMILES: O=C1C2=C(CCCC2)S(=O)(=O)N1c1ncc(F)cc1F
- IC50 (Neutrophil elastase): > 100 µM
- IC50 (Cathepsin G): > 100 µM
- IC50 [1]: > 100 µM
- IC50 (Procathepsin L): > 100 µM
- IC50 [2]: > 100 µM
- IC50 (Acetylcholinesterase): > 100 µM
- IC50 [3]: > 100 µM

SMILES: O=C1C2=C(CCCC2)S(=O)(=O)N1c1c(F)c(F)nc(F)c1F
- IC50 (Neutrophil elastase): 3.1 µM
- IC50 (Cathepsin G): > 100 µM
- IC50 [1]: > 100 µM
- IC50 (Procathepsin L): > 100 µM
- IC50 [2]: > 100 µM
- IC50 (Acetylcholinesterase): > 100 µM
- IC50 [3]: > 100 µM

SMILES: CC1=C(c2ccccc2)C(=O)N(c2c(F)c(F)nc(F)c2F)S1(=O)=O
- IC50 (Neutrophil elastase): 33 µM
- IC50 (Cathepsin G): > 100 µM
- IC50 [1]: > 100 µM
- IC50 (Procathepsin L): > 100 µM
- IC50 [2]: > 100 µM
- IC50 (Acetylcholinesterase): > 100 µM
- IC50 [3]: > 100 µM

SMILES: O=C1C2=C(CCCC2)S(=O)(=O)N1c1c(F)c(F)c(F)c(F)c1F
- IC50 (Neutrophil elastase): > 100 µM
- IC50 (Cathepsin G): > 100 µM
- IC50 [1]: > 100 µM
- IC50 (Procathepsin L): > 100 µM
- IC50 [2]: > 100 µM
- IC50 (Acetylcholinesterase): > 100 µM
- IC50 [3]: > 100 µM

SMILES: O=C1C2=C(CCCC2)S(=O)(=O)N1c1ccncc1.[O-][Cl+3]([O-])([O-])O
- IC50 (Neutrophil elastase): > 100 µM
- IC50 (Cathepsin G): > 100 µM
- IC50 [1]: > 100 µM
- IC50 (Procathepsin L): > 100 µM
- IC50 [2]: > 100 µM
- IC50 (Acetylcholinesterase): > 100 µM
- IC50 [3]: > 100 µM

SMILES: CC1=C(C)S(=O)(=O)N(c2c(F)c(F)nc(F)c2F)C1=O
- IC50 (Neutrophil elastase): > 100 µM
- IC50 (Cathepsin G): > 100 µM
- IC50 [1]: > 100 µM
- IC50 (Procathepsin L): > 100 µM
- IC50 [2]: > 100 µM
- IC50 (Acetylcholinesterase): > 100 µM
- IC50 [3]: > 100 µM

SMILES: O=C1C2=C(CCCC2)S(=O)(=O)N1c1cccc(Cl)n1
- IC50 (Neutrophil elastase): > 100 µM
- IC50 (Cathepsin G): > 100 µM
- IC50 [1]: > 100 µM
- IC50 (Procathepsin L): > 100 µM
- IC50 [2]: > 100 µM
- IC50 (Acetylcholinesterase): > 100 µM
- IC50 [3]: > 100 µM

SMILES: O=C1c2ccccc2S(=O)(=O)N1c1c(F)c(F)nc(F)c1F
- IC50 (Neutrophil elastase): 0.081 µM
- Ki (Neutrophil elastase): 0.028 µM
- IC50 (Cathepsin G): 3.7 µM
- IC50 [1]: 7.5 µM
- IC50 (Procathepsin L): > 100 µM
- IC50 [2]: > 100 µM
- IC50 (Acetylcholinesterase): > 100 µM
- IC50 [3]: 11 µM
